Experimental data from ChEMBL document CHEMBL4364248, “Discovery of 1,2,4-oxadiazole-Containing hydroxamic acid derivatives as histone deacetylase inhibitors potential application in cancer therapy” (Eur J Med Chem, 2019).
Active and inactive are the calls of the source. The calls are words filed in the database; no cut-off is given here.

Columns and labels:
Histone deacetylase 1 = Histone deacetylase 1 (Homo sapiens, UniProt Q13547); test: Inhibition of recombinant full length HDAC1 (unknown origin) using Ac-peptide-AMC as substrate after 1 hr by fluorescence assay
SK-OV-3 = test: Antiproliferative activity against human SKOV3 cells after 72 hrs by MTT assay; assay type: functional, cell-based; conditions: SK-OV-3, 72 h
RPMI-8226 = test: Antiproliferative activity against human RPMI8226 cells after 72 hrs by MTT assay; assay type: functional, cell-based; conditions: RPMI-8226, 72 h
[1] = biological target: Histone deacetylase 1/2/3 (Homo sapiens) (UniProt Q13547+O15379+Q92769); test: Inhibition of HDAC1/2/3 in human MM1S cells assessed as upregulation of H3 acetylation at 40 nM after 6 hrs by Western blot analysis; assay type: cell-based
JeKo-1 [2] = test: Cell cycle arrest in human JeKo1 cells assessed as accumulation at S phase at 10 nM after 24 hrs by propidium iodide staining based flow cytometric analysis (reference value: 26.13 %); assay type: functional
JeKo-1 [3] = test: Induction of apoptosis in human JeKo1 cells assessed as viable cells at 10 nM after 48 hrs by annexin V-FITC/propidium iodide staining-based flow cytometric method (reference value: 91.6 %); assay type: functional; conditions: JeKo-1, 48 h, read-out: Activity
Summary of the method: (§1)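 Jeko-1 cells were grown in RPMI-1640 with 10% FBS at 37 °C under 5% CO2. They were exposed to 0, 10, 100 or 1000 nM for 48 h, then apoptosis induction was analysed.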

JeKo-1 [4] = test: Induction of apoptosis in human JeKo1 cells assessed as late apoptotic cells at 10 nM after 48 hrs by annexin V-FITC/propidium iodide staining-based flow cytometric method (reference value: 3.07 %); assay type: functional; summary of the method: as §1
JeKo-1 [5] = test: Induction of apoptosis in human JeKo1 cells assessed as late apoptotic cells at 100 nM after 48 hrs by annexin V-FITC/propidium iodide staining-based flow cytometric method (reference value: 3.07 %); assay type: functional; summary of the method: as §1
[6] = Oral bioavailability in Sprague-Dawley rat at 5 mg/kg measured upto 24 hrs by LC-MS/MS analysis; assay type: ADME, organism-based; conditions: in vivo
Summary of the method: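 SD rats (200-250 g), six per time point, given 5 mg/kg as a tail-vein bolus or orally. Blood was taken by cardiac puncture before dosing and at 5, 15, 30, 45 min and 1, 2, 4, 6, 8, 10, 12 and 24 h. Plasma was spun at 4000 g for 15 min at 4 °C and stored at -80 °C. Analysis was LC-MS/MS with multiple-reaction monitoring, followed by noncompartmental analysis.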

Chain of Histone deacetylase 1 (Q13547 whole entry): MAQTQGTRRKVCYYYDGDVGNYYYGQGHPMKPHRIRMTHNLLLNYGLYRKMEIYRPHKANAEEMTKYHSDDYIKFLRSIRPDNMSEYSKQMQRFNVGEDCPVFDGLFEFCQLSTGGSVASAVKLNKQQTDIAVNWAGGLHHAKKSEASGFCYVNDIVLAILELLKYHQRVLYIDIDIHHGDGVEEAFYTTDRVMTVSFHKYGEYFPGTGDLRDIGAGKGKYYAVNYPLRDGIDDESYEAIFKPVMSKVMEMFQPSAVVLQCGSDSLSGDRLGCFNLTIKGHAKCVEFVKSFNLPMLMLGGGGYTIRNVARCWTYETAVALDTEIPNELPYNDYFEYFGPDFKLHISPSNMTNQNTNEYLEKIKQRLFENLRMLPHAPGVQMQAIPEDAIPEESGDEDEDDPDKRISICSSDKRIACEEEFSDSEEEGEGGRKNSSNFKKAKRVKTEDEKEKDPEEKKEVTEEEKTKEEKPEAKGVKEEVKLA

IC50 (Histone deacetylase 1): 1.8 nM
IC50 (SK-OV-3): 20.5 nM
IC50 (RPMI-8226): 15.6 nM
inhibition [1]: Active
bioavailability [6]: 53.5%
SMILES: Cc1ccc(CN2CCC(c3noc(CN(C)c4ncc(C(=O)NO)cn4)n3)CC2)cc1
Activity (JeKo-1 [2]): 24%
viability at 0.01 µM (JeKo-1 [3]): 91.8%
Activity (JeKo-1 [4]): 2.24%
Activity (JeKo-1 [5]): 17.3%
